Most compounds without a hit are left out; they make up all but 2.5% or so of the library.
SR-BI uptake up: enhances SR-BI lipid uptake from DiI-HDL; CHO ldlA[mSR-BI] cells, DiI-HDL uptake fluorescence, 3 h; 100 = double the neutral-control signal; activation, % at 12.5 µM; hit rate 0.096% among 320,000; AID 504775;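 active means mean replicate activation of at least 60% and every replicate at or above 60%; inconclusive means mean or all-replicate condition met, but not both; inactive means mean below 60% and not all replicates reaching 60%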;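 further: 0% = median plate neutral-control signal and 100% = twice that signal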
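Material: SR-BI-overexpressing, LDLR-lacking CHO cells; schedule: compound exposure 3 h, 37 °C; reagent: DiI-labelled HDL at 10 µg/mL final; technique: bottom-read fluorescence, 550/595 nm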
NSD2 HMT inh: inhibitors of human histone methyltransferase NSD2 | NSD2 peptide methylation, AlphaScreen, 120 min | hit rate 0.54% among 310,000 | inhibition, % at 12.5 µM
Target sequence (O96028 whole entry, looked up): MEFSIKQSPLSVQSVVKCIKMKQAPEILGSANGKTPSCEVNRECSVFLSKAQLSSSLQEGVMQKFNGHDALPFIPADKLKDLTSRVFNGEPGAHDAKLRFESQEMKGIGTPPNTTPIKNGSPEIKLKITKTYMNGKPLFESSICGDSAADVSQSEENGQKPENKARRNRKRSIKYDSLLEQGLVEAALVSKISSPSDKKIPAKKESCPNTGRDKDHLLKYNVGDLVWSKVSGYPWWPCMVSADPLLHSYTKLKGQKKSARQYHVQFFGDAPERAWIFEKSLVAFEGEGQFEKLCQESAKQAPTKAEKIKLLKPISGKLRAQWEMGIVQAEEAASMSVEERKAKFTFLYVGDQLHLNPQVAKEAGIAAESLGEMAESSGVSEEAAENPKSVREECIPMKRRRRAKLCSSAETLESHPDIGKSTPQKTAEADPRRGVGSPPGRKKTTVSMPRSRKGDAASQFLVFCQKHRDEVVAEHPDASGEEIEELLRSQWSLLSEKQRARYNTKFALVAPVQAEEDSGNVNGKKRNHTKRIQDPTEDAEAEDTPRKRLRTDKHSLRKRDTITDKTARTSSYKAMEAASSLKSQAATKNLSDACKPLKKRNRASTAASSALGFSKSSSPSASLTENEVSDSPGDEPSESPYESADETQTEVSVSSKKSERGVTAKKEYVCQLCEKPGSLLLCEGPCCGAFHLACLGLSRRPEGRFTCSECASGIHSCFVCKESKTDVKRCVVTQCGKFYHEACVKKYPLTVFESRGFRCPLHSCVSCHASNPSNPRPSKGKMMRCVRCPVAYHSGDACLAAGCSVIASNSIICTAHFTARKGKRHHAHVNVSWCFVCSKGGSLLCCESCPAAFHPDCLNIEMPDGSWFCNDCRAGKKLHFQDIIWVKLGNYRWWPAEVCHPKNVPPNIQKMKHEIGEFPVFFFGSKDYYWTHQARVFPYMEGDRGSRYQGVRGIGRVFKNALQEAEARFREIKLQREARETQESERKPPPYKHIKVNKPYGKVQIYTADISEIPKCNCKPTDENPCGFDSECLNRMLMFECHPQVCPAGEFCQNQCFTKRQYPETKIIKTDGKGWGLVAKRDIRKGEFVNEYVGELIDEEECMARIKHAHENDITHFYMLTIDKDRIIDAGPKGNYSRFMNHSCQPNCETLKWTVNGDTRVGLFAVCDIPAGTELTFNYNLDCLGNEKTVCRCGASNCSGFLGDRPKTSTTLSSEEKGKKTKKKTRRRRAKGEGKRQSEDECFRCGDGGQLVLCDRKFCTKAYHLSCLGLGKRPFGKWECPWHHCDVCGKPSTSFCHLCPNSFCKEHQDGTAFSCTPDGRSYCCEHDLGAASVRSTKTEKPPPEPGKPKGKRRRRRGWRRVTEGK
CDK5 inh: inhibitors of human CDK5/p35 kinase | Q00535+Q15078 | Recombinant CDK5/p35, ADP-Glo luminescence, 60 min | inhibition, % at 10 µM | hit rate 0.01% among 330,000 | AID 488839;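 active means highest replicate inhibition of at least 50% and at least 75% of replicates reaching 50%; inconclusive means only one of the two criteria met; inactive means both criteria failed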;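 further: plate controls were DMSO neutral control for no effect and GW8510 at 10 µM for full effect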
SR-BI HDL uptake: blocks mouse SR-BI lipid uptake from DiI-HDL; Q61009; ldlA[mSR-BI] CHO cells, DiI-HDL uptake fluorescence, 3 h; inhibition, % at 12.5 µM; hit rate 0.96% among 320,000; AID 488896;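 active means mean replicate inhibition of at least 70% and a set share of replicates each scoring 70 or more; inconclusive means meets just one of the two criteria; inactive means fails both criteria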;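 further: 0% = median of neutral control wells and 100% = median of positive control wells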
dFosB activator: activators of mouse delta FosB homodimer; purified delta FosB, TAMRA-CDK5 oligo fluorescence polarization; percent of positive-control signal above neutral wells; activation, % at 25 µM; hit rate 0.99% among 340,000; AID 493131;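 active means mean activation above about 17%, with every replicate also reaching it, limit read from the data, passing the limit was not always enough; inconclusive means only one of the two conditions met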
DYRK1A inh: Dyrk1A (rat) kinase inhibition; Q63470; inhibition, % at 12.5 µM; AID 504441; ADP-Glo luminescence, NFATc1 peptide; hit rate 0.43% among 310,000;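 further: plate controls were vehicle with enzyme for no effect and no enzyme for full effect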
Active calls of the source: *; u = inconclusive; x = not tested or not shown. Unless noted, no stated cut-off is given here; in the data, active means inhibition above about 50%; inactive means the rest.

SMILES | SR-BI uptake up | NSD2 HMT inh | CDK5 inh | SR-BI HDL uptake | dFosB activator | DYRK1A inh
COc1ccc(-c2sc(NC(C)=O)nc2-c2ccccc2)cc1 | -80.5 | -3.1 | x | 80.5* | -0.7 | 1.3
CCc1nnc2sc(-c3ccc(NC(=O)CSc4ccc(Cl)cc4)cc3)nn12 | x | 0.2 | -0.6 | 77.1* | -2.5 | 1.8
O=c1[nH]c(Nc2ccccc2)cc2ccccc12 | 8.1 | 81.8* | 1.0 | -8.1 | -1.8 | 35.0
O=C(CN1C(=O)NC2(CCCC2)C1=O)NNC(=O)c1ccc(Cl)cc1 | -0.6 | -1.5 | 0.2 | 0.6 | -1.6 | -5.0
CCOc1ccc(NC(=O)CN(C)C(=O)c2ccccc2OCc2cccc(C)c2)cc1OCC | -86.2 | 2.4 | 1.3 | 86.2* | -16.3 | -0.6
COc1ccccc1/C=C(\NC(=O)c1ccc(OC)c(OC)c1)C(=O)Nc1ccc([N+](=O)[O-])cc1 | -59.5 | -28.1 | -3.7 | 59.5 | -0.1 | 0.1
CC(=O)c1cccc(S(=O)(=O)N2CCC(C(=O)O)(c3ccccc3)CC2)c1 | x | x | -5.1 | x | -1.6 | 2.6
S=c1nc2[nH]c3ccccc3c2n[nH]1 | 11.4 | 0.6 | 3.3 | -11.4 | 1.8 | x
CC1(C)Cc2nc3sc4c(NCCO)ncnc4c3cc2CS1 | -78.9 | 0.1 | 1.5 | 78.9* | -15.3 | 18.1
COc1ccc(Nc2nc(-c3cccs3)nc3ccccc23)c(OC)c1 | -77.4 | -2.5 | 2.5 | 77.4* | -10.4 | -3.1
COc1ccc(OC)c(/C=C/C(=O)Nc2cccc(S(=O)(=O)N3CCCC3)c2)c1 | -87.1 | -1.4 | 1.8 | 87.1* | -6.9 | -3.3
CCc1ccc(S(=O)(=O)/N=C2\C=C(Nc3ccc(O)cc3)C(=O)c3ccccc32)cc1 | -63.1 | 28.6 | 4.6 | 63.1 | -14.2 | 8.6
COc1ccc(C(=O)Nc2cccc(C(=O)N/N=C/c3ccc(OC)cc3OC)c2)cc1 | -89.5 | 0.2 | 1.7 | 89.5* | u | -1.1
Oc1ccc(C=NNc2nc3ccccc3s2)c(O)c1 | -74.3 | 0.4 | 5.2 | u | 7.3 | 10.4
CCn1c(C)c(/C=N/Nc2nc3ccccc3s2)c2ccccc21 | -112.5 | 8.9 | -0.3 | 112.4* | -0.5 | -2.3
CCCCCN(C(=O)CCC(=O)OCc1ccc(Cl)cc1Cl)c1c(N)n(CCCC)c(=O)[nH]c1=O | -38.6 | -1.3 | -1.0 | 38.6 | 1.9 | -0.2
O=C1C(=O)c2ccc(-c3ccccc3)cc2-c2ccccc21 | -92.5 | 3.2 | 2.8 | 92.5* | 0.4 | 6.1
CC1(C)CC(=O)c2c(nc3ccccc3c2N)C1 | 27.8 | 0.1 | 1.8 | -10.8 | -15.4 | 5.0
Cc1ccc2nc(NNC(=O)c3ccc4c(c3)OCCO4)sc2c1 | 23.0 | x | -0.4 | -23.0 | -8.6 | 13.1
O=C1c2cccc3cccc(c23)C(=O)C1(O)O | -16.8 | 17.4 | -1.9 | 16.8 | -4.0 | 78.7*
Cc1cc(Cl)ccc1OCCCC(=O)NNC(=O)c1ccccc1O | -108.8 | -2.7 | -2.3 | 108.8* | -2.3 | 5.9
CC(C)(C)c1ccc(C(=O)NC(=O)COC(=O)CCS(=O)(=O)c2ccccc2)cc1 | 15.1 | -1.3 | 1.8 | -15.1 | -9.1 | 0.2
COc1cccc(C(=O)Nc2ccc(Oc3nnc(-c4ccccc4)c4ccccc34)cc2)c1 | x | 0.6 | x | x | x | x
C[C@H]1CN([C@@H](C)CO)C(=O)c2cc(NC(=O)NC3CCCCC3)ccc2O[C@H]1CN(C)C(=O)Nc1ccc(C(F)(F)F)cc1 | -73.8 | x | -0.5 | 73.8* | -0.8 | 0.4
O=C(CSc1nnnn1-c1ccccc1)Nc1ncc(Cc2cc(Cl)ccc2Cl)s1 | 26.2 | -0.3 | -0.8 | -26.2 | 11.5 | -3.4
SMILES | SR-BI uptake up | NSD2 HMT inh | CDK5 inh | SR-BI HDL uptake | dFosB activator | DYRK1A inh
COc1ccc(C(=O)NC(=S)Nc2cc3oc4ccccc4c3cc2OC)cc1 | -31.9 | -3.4 | 1.0 | 31.9 | -4.0 | -1.4
NC(=O)c1c(NC(=O)Cn2nc(C(=O)O)c3ccccc3c2=O)sc2c1CCCC2 | x | -4.6 | -0.7 | x | 90.6* | -8.8
Cc1cc(NS(=O)(=O)c2ccc(NC(=O)COc3ccc(C#N)cc3)cc2)nc(C)n1 | 15.9 | -0.2 | 0.4 | -15.9 | 3.5 | 9.7
O=C(NNC1=C(C(=O)C(F)(F)F)CCC1)c1ccc(Cl)cc1 | -93.2 | 2.2 | 1.0 | 93.2* | -1.0 | x
COc1ccccc1Nc1ccc2c(O)cc(S(=O)(=O)O)cc2c1 | -11.7 | 109.9* | -0.8 | 11.7 | -35.9 | -0.1
Cc1ccc(CNC(=O)C2CCC(=O)N(CCc3ccccn3)C2)s1 (centres undefined) | 2.3 | -1.2 | -0.8 | -2.3 | -6.3 | -3.4
Cc1ccc(Cn2cc(/C=N/NC(=O)Cc3nnc(NC(=O)c4ccc(C)cc4)s3)c3ccccc32)cc1 | -77.5 | -3.3 | -1.4 | 77.5* | u | -1.2
O=c1[nH]c2ccccc2c2nc(-c3cccc(S(=O)(=O)N4CCCC4)c3)nn12 | -0.4 | 0.3 | -0.6 | 0.4 | 52.8* | -4.1
NC(=S)NN=C1C2CC3CC(C2)CC1C3 | -78.5 | -1.4 | -0.2 | 78.5* | -0.5 | -3.7
CC(=O)N1CCN(c2ccc(NC(=O)c3ccc4ccccc4c3)cc2)CC1 | -38.0 | -8.0 | 0.5 | 38.0 | -8.8 | -16.1
N#Cc1ccc(NC(=O)Nc2ccc(Oc3ccc(NC(=O)Nc4ccc(C#N)cc4)cc3)cc2)cc1 | -86.5 | x | -1.2 | 86.5* | -9.2 | -4.7
NC(=S)N/N=C\c1ccc(-c2cccc(Cl)c2Cl)o1 | -78.5 | -1.9 | 2.6 | 78.5* | 0.3 | 7.1
C[C@H](CO)N1C[C@H](C)[C@@H](CN(C)S(=O)(=O)c2cccs2)Oc2ccc(NC(=O)Cn3cnnn3)cc2C1=O | 10.6 | x | 0.4 | -10.6 | -6.8 | -2.3
O=[N+]([O-])c1cc(-c2csc(NC(CO)c3nc4ccccc4n3CCOCCO)n2)ccc1Cl (centres undefined) | 2.0 | x | -0.8 | -2.0 | 1.1 | 8.5
O=C(N/N=C/C1=C(N2CCOCC2)C(=C\c2ccccc2)/CC1)Nc1ccccc1 | -73.9 | 0.1 | -0.8 | 73.9* | -18.6 | 0.4
O=c1[nH]c(Nc2ccccc2)cc2cc(Br)ccc12 | -21.6 | x | -1.0 | 21.6 | -1.3 | 31.4
CC1(C)Cc2c(sc(NC(=O)C(=O)N3CCN(CCO)CC3)c2C(N)=O)CO1 | 13.1 | -6.3 | -2.3 | -13.1 | -4.4 | -3.6
CCCCSc1nnc(-c2ccccc2)c2ccccc12 | -73.9 | -2.6 | 1.5 | 73.9* | -11.7 | 2.9
CCN(CC)c1ccc(-n2cc3c(=O)n(C)c(=O)n(C)c3c2)cc1 | -73.5 | 16.3 | 0.4 | 73.5* | -7.7 | 0.1
S=C(NCc1ccccc1)N1CCN(c2ccccc2)CC1 | 77.8* | 2.4 | -1.4 | -77.8 | -2.0 | -0.5
COCCSc1ncccc1-c1nc2ccccc2[nH]1 | x | -3.4 | x | x | x | x

From PubChem BioAssay
